The text below walks through data of ChEMBL document CHEMBL4014346, “Lead Optimization Generates CYP11B1 Inhibitors of Pyridylmethyl Isoxazole Type with Improved Pharmacological Profile for the Treatment of Cushing's Disease” (J Med Chem, 2017).

A short description of data set [1]: Selectivity ratio of IC50 for human CYP11B2 expressed in hamster V79MZ cells to IC50 for human CYP11B1 expressed in hamster V79MZ cells. Summed up:
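V79MZ cells expressing recombinant human CYP11B1 or CYP11B2, or rat CYP11B1, incubated with [1,2-³H]-11-deoxycorticosterone (100 nM) and inhibitor over a range of concentrations; ketoconazole as reference.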

The nature of data set [2]: Oral bioavailability in Sprague-Dawley rat at 28 mg/kg administered as single dose by HPLC-MS/MS analysis. The data set is classed as ADME, organism-based. The conditions noted are these: in vivo. Summed up: (§1)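 Female Sprague-Dawley rats (244–299 g), 2 animals, given one oral dose under 2% isoflurane as a freshly sonicated suspension in 0.5% porcine gelatin/5% mannitol in water. Tail-vein plasma precipitated with acetonitrile plus diphenhydramine internal standard, quantified by HPLC-MS/MS in duplicate. Noncompartmental analysis; Cmax and Tmax read directly from the concentration–time curve; F derived against iv dosing.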

The nature of data set [3]: Volume of distribution at steady state in Sprague-Dawley rat at 5 mg/kg, iv administered as single dose by HPLC-MS/MS analysis. The data set is classed as ADME, organism-based. The settings on record: in vivo, read-out: Vdss. The method in brief: (§2)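 Female Sprague-Dawley rats (244–299 g), 2 animals; single iv dose in PEG300/ethanol/water (60/10/30), under 2% isoflurane anesthesia. Tail-vein blood taken into sodium citrate, plasma spun down, precipitated with acetonitrile containing diphenhydramine internal standard, analysed by HPLC-MS/MS with duplicate injections. Mean parameters from noncompartmental analysis.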

The next data set concerns Rattus norvegicus. Description: Time at which plasma concentration stays above in vitro rat CYP11B1 IC50 in Sprague-Dawley rat at 28 mg/kg, po administered as single dose. Summed up:
as §1

The next data set concerns Plasma. Nature of the data set: Plasma concentration in Sprague-Dawley rat at 28 mg/kg, po administered as single dose by HPLC-MS/MS analysis. The data set is classed as ADME, organism-based. The settings on record: in vivo. Summed up: as §1
Data set [4] in a line: Half life in Sprague-Dawley rat at 5 mg/kg, iv administered as single dose by HPLC-MS/MS analysis. The data set is classed as ADME, organism-based. The conditions noted are these: in vivo. Summed up:
as §2

The nature of data set [5]: AUC (0 to infinity) in Sprague-Dawley rat at 28 mg/kg, po administered as single dose by HPLC-MS/MS analysis. The data set is classed as ADME, organism-based. The settings on record: in vivo. More on the design: dose 28 mg/kg, route oral, time infinity.
The nature of data set [6]: AUC (0 to infinity) in Sprague-Dawley rat at 5 mg/kg, iv administered as single dose by HPLC-MS/MS analysis. The data set is classed as ADME, organism-based. More on the design: dose 5 mg/kg, route intravenous, time infinity. The settings on record: in vivo.
A short description of data set [7]: Half life in Sprague-Dawley rat at 28 mg/kg, po administered as single dose by HPLC-MS/MS analysis. The data set is classed as ADME, organism-based. The settings on record: in vivo. The method in brief:
as §1

Data set [8] in a line: Tmax in Sprague-Dawley rat at 28 mg/kg, po administered as single dose by HPLC-MS/MS analysis. The data set is classed as ADME, organism-based. The settings on record: in vivo. Summed up: as §1
A short description of data set [9]: Cmax in Sprague-Dawley rat at 5 mg/kg, iv administered as single dose by HPLC-MS/MS analysis. The data set is classed as ADME, organism-based. The arrangement: dose 5 mg/kg, route intravenous. The conditions noted are these: in vivo. The method in brief:
as §2

Data set [10] in a line: Cmax in Sprague-Dawley rat at 28 mg/kg, po administered as single dose by HPLC-MS/MS analysis. More on the design: dose 28 mg/kg, route oral. The settings on record: in vivo. The data set is classed as ADME, organism-based. The method in brief:
as §1

Each structure is given as a SMILES string. Some results are limits rather than exact numbers.

Consider `Cc1cncc(Cc2cc(-c3ccccc3)no2)c1`, for which the “Ratio IC50” value in data set [1] is reported as 16.

Broadly, the bioavailability is the share of a dose that reaches the circulation, judged against a reference dose that is usually intravenous. What is called half-life is the time needed for the level to fall by half in the phase considered. Read a low half-life as rapid decline. For orientation: AUC(0-inf) means the area under the concentration-time curve extrapolated to infinity. As usually defined, the Tmax is the time from dosing to the highest level. Broadly, the Cmax is the maximum level reached in the sampled fluid or tissue. Consider `COc1cncc(Cc2cc(-c3ccccc3)no2)c1`, for which the bioavailability in data set [2] was 50%. For the same compound, the Vd in [3] was found to be 3.1 L/kg. For the same compound, in the data set on Rattus norvegicus, the Time entry was “<=7 hr”. For the same compound, the concentration in the data set on Plasma is 4.11 µM. Besides, the half-life is 4.8 h in data set [4] and 3.3 h in data set [7]. The AUC(0-inf) worked out at 10200 ng·h/mL in [5] and 3680 ng·h/mL in data set [6]. The Tmax in data set [8] was found to be 2.5 h. Also, the highest concentration (Cmax) was determined as 27.8 µM in data set [9] and 6.4 µM in data set [10].
